Rows were chosen to be rich in hits. Some 4.1% of all compounds tested hit in one or more screens of this group.
MPTP block – mitochondrial permeability transition pore inhibitors, primary screen, biochemical, isolated mouse mitochondria, absorbance; inhibition, % at 10 µM; AID 602449, 2012; Ca2+ swelling absorbance, 30 min; 1.4% of 360,000 active;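 active = inhibition of 50% or more, scaled per plate between neutral and stimulator controls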
ATG4B inh – ATG4B protease inhibitors, primary screen, biochemical, fluorescence, uHTS | Cysteine protease ATG4B (Homo sapiens), Q9Y4P1 | ATG4B cleavage of LC3-PLA2, NBD-HPC fluorescence, 1 h | inhibition, % at 8.33 µM | 0.51% of 340,000 active | AID 504462, 2011; in the data active = inhibition above about 40%
Target sequence (Q9Y4P1 whole entry, looked up): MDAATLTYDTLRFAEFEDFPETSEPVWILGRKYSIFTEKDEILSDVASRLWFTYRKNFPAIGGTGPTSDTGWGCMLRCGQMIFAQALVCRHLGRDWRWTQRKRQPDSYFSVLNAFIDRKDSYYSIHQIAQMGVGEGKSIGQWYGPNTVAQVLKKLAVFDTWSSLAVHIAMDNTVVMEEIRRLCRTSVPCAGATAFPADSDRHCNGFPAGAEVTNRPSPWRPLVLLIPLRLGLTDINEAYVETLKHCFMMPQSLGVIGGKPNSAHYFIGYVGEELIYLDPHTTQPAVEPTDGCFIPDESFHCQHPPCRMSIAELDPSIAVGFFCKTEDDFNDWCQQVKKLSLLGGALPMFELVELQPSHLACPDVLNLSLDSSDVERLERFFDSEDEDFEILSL
MC4R ag barr – MC4R agonists recruiting beta-arrestin, primary screen, cell-based, luminescence, agonist arm of biased-ligand search | U2OS MC4R beta-arrestin complementation; percent of melanotan II response, DMSO zero | activation, % at 8.9 µM | 0.98% of 360,000 active;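 active = activation above a per-plate cutoff, the mean activation of sample wells on that plate plus 3 SD, cut at about 8% in these data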
Target sequence (P32245 whole entry, looked up): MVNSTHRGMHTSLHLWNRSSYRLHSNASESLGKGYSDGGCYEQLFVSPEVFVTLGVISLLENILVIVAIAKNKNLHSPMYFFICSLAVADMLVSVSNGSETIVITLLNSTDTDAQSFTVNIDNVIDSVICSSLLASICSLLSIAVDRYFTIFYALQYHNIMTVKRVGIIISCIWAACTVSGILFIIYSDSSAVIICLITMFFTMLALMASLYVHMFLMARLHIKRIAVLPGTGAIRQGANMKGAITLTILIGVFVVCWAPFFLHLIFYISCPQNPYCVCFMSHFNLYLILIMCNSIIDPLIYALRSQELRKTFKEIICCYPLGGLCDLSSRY
MC4R antag cAMP – MC4R antagonists of cAMP signaling, primary screen, cell-based, TR-FRET, antagonist arm of biased-ligand search | Melanocortin receptor 4 (Homo sapiens), P32245 | inhibition, % at 6.5 µM | MC4R-expressing cells, MTII-stimulated cAMP, LANCE TR-FRET | 0.48% of 360,000 active;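 active = inhibition above its plate's cutoff, the mean of tested wells on that plate plus 3 SD, cut at about 29% in these data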
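material = U2OS cells stably expressing human melanocortin 4 receptor (MC4R) | also added = Melanotan II challenge | dosing = single nominal compound dose of 6.5 µM | detection = TR-FRET with Eu-cAMP and labeled anti-cAMP, 671 nm | replication = singlicate | timing = compound 30 min, challenge 1 h, detection 1 h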
SMARCA2 activ – SMARCA2 (BRM) function activators, primary screen, cell-based, luminescence, high throughput; MG213 cells, MMTV-luciferase reporter, dexamethasone, overnight; activation, % at 9.1 µM; 1% of 370,000 active; in the data active = activation above about 7.8%
cAMP nonselect – nonselective cAMP signaling inhibitors, parental cells, counter-screen for MC4R biased antagonist project, cell-based, TR-FRET, U2OS, forskolin, triplicate. 26% of 1,600 active. AID 602193, 2012. LANCE TR-FRET. shares compounds with MC4R antag cAMP. inhibition, % at 6.5 µM;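 active = mean inhibition over triplicates above the low-control well mean plus 3 SD, set per campaign, cut at about 13% in these data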;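 note: signal is single emission at 671 nm which falls as cellular cAMP rises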
MC4R cAMP antag – MC4R cAMP antagonists, retest, confirmation, cell-based, TR-FRET. shares compounds with MC4R antag cAMP. MC4R-expressing cells, MTII-stimulated cAMP. inhibition, % at 6.5 µM. 27% of 1,600 active; in the data active = inhibition above about 29%
MC4R barr ag – MC4R beta-arrestin agonists, retest, confirmation, cell-based, luminescence, U2OS; shares compounds with MC4R ag barr; U2OS MC4R beta-arrestin recruitment; scaled DMSO 0%, Melanotan II 100%; activation, % at 8.9 µM; 31% of 2,400 active;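 active = mean activation across replicates above the hit cutoff set in the earlier primary screen, cut at about 8% in these data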
MOR DOR agonist – agonists of MOR-DOR heterodimerization, counter-screen for MC4R biased agonist project, cell-based, luminescence; shares compounds with MC4R ag barr; U2OS PathHunter beta-arrestin, beta-gal luminescence; percent of deltorphin B response, DMSO zero; activation, % at 9.2 µM; 5.8% of 2,400 active; AID 602194, 2012;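 active = mean activation across replicates exceeds the hit threshold derived in the earlier primary screen, cut at about 18% in these data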
Rh123 counter – fluorescence retest of MPTP screen hits in isolated mitochondria, single concentration; 78% of 5,000 active; AID 624504, 2012; membrane potential, Rhodamine 123 fluorescence; shares compounds with MPTP block; inhibition, % at 10 µM; in the data active = inhibition above about 22%
MPTP abs DR – mitochondrial permeability transition pore inhibitors, dose response, biochemical, absorbance, uHTS hits. 58% of 780 active. isolated mitochondria swelling. IC50, µM. shares compounds with MPTP block; in the data active = IC50 below about 20 µM
MPTP counter DR – fluorescent counter-screen in isolated mitochondria, dose response, counter-screen for MPTP inhibitor project, biochemical, fluorescence, uHTS hits | shares compounds with MPTP block | isolated mitochondria counterscreen, fluorescence read-out | IC50, µM | 49% of 780 active; in the data active = IC50 below about 80 µM
Large screens that a line does not name were inactive (follow-up assays come after a bar, where shown); ! = not active in a repeat.

CCCCn1c(O)c(C(CC)=NCc2ccc3c(c2)OCO3)c(=O)[nH]c1=O	MPTP block 68 | Rh123 counter 27
O=C(c1ccccc1)N1Cc2cc(Br)ccc2-n2nncc2C1	none (no result: MPTP block, ATG4B inh, MC4R ag barr, MC4R antag cAMP)
Nc1ccc(C2(c3ccc(N)cc3)c3ccccc3-c3ccccc32)cc1	MC4R ag barr 70 | MC4R barr ag 45 | MOR DOR agonist inactive
CC1CCC(C(C)C)C(OC(=O)Cn2c(COc3ccccc3)[n+](C)c3ccccc32)C1 (stereo not drawn)	MC4R ag barr 29 | MC4R barr ag 10 | MOR DOR agonist inactive
COc1ccc(OC(=O)N(C)C[C@H]2OCc3cnnn3CCCC(=O)N([C@@H](C)CO)C[C@@H]2C)cc1	none (no result: MPTP block, ATG4B inh, MC4R ag barr, MC4R antag cAMP)
CCCNC(=O)c1c(N)n(Cc2ccc3c(c2)OCO3)c2nc3ccccc3nc12	none (no result: SMARCA2 activ)
Oc1ccc(C2NCc3ccccc3-n3cccc32)cc1Cl (stereo not drawn)	MPTP block 84! | Rh123 counter inactive | MPTP abs DR inactive | MPTP counter DR inactive
Cc1ccc(Cn2nc(C)c(C=O)c2Cl)cc1	MC4R antag cAMP 31 | cAMP nonselect inactive | MC4R cAMP antag inactive
O=C(NC1CCCCC1)N1Cc2cc(Br)ccc2-n2nncc2C1	none (no result: MPTP block, ATG4B inh, MC4R ag barr, MC4R antag cAMP)
C[C@H](NC(=O)OCc1ccccc1)C(=O)NC(Cc1ccccc1)P(=O)(Oc1ccccc1)Oc1ccccc1 (stereo partly drawn)	none (no result: MPTP block, ATG4B inh, MC4R ag barr, MC4R antag cAMP)
Fc1ccc2nc(-c3ccc(CN4CCC(n5nnc6ccccc65)CC4)cc3)c(-c3ccccc3)nc2c1	none (no result: MPTP block, ATG4B inh, MC4R ag barr, MC4R antag cAMP)
CCC(C)(O)C(=O)OC1C(=O)OC2CC3C(C)=CC(O)C(O)C3(C)C3C4(O)OCC23C1C(C)C4O (stereo not drawn)	none (no result: ATG4B inh)
CCOC(=O)[C@]12Cc3cc(Cl)ccc3[C@H]1N(C1CCCCC1)C(=O)c1cc(OC)ccc12	none (no result: ATG4B inh, MC4R ag barr, MC4R antag cAMP)
CN1c2ccc(Br)cc2[C@@H]2NCC[C@@H]2[C@@H]1CO	none (no result: MPTP block, ATG4B inh, MC4R ag barr, MC4R antag cAMP)
NC(=O)c1ccc(N=Cc2c(O)n(Cc3ccco3)c(=O)[nH]c2=O)cc1	none
CCCCN1CCN(C(=O)COc2cc(=O)n(C)c3ccccc23)CC1	none (no result: MPTP block, ATG4B inh, MC4R ag barr, MC4R antag cAMP)
Cc1cc(/C=C2\C(=O)NC(=O)N(Cc3ccco3)C2=O)c(C)n1-c1ccc(O)cc1	MC4R antag cAMP 30 | cAMP nonselect inactive | MC4R cAMP antag inactive
CC(C)S(=O)(=O)N1Cc2ccc(Br)cc2-n2nncc2C1	none (no result: MPTP block, ATG4B inh, MC4R ag barr, MC4R antag cAMP)
CC(C)CNC(=O)c1c(N)n(Cc2ccc3c(c2)OCO3)c2nc3ccccc3nc12	MC4R ag barr 11 | MC4R barr ag 9.2 | MOR DOR agonist inactive
O=C(NCc1cccnc1)Nc1ccccc1Cl	none
O=P(NC(c1ccccc1)c1ccccc1)(Oc1ccccc1)Oc1ccccc1	MC4R ag barr 11 | MC4R barr ag inactive | MOR DOR agonist inactive
O=C(NCc1cccnc1)Nc1ccc([N+](=O)[O-])cc1	MPTP block 66 | Rh123 counter 96
Cc1cc([N+](=O)[O-])c2ccccc2[n+]1[O-]	MC4R antag cAMP 31 (no result: SMARCA2 activ) | cAMP nonselect inactive | MC4R cAMP antag 31
CCN(CC)S(=O)(=O)c1ccc(C)c(NCC(=O)Nc2ccc(C#N)c(Cl)c2)c1	MPTP block 77 | Rh123 counter 87
CSc1ncc(/C=C2/C(=O)NC(=O)N(C3CCCCC3)C2=O)cn1	MPTP block 90 | Rh123 counter inactive | MPTP abs DR 3.4 | MPTP counter DR inactive
CCOc1cc(CNCCc2c[nH]c3ccccc23)cc(Cl)c1OC	MPTP block 95 | Rh123 counter inactive | MPTP abs DR 3.4 | MPTP counter DR 18
Oc1c(Cl)cccc1Cc1cc(Cl)cc(Cl)c1O	MPTP block 81 | Rh123 counter 64
OC(c1cccc(Cl)c1)(c1cccc(Cl)c1)C1CN2CCC1CC2 (stereo not drawn)	MPTP block 72 | Rh123 counter inactive
C[C@]12CC[C@H](OS(=O)(=O)O)CC1=CC[C@@H]1[C@@H]2CC[C@]2(C)C(=O)CC[C@@H]12	none
Cc1ccccc1[N+](=O)[O-]	none
CC(=O)N1CCN(CC(=O)Nc2ccc(C#N)c(Cl)c2)CC1	none
Cc1[nH]c2c(C(F)(F)F)cccc2c1CCN	MPTP block 73 | Rh123 counter inactive | MPTP abs DR inactive | MPTP counter DR inactive
CC(C)(C)c1cc(OC(=O)Cc2ccccc2)ccc1O	MC4R ag barr 10 | MC4R barr ag inactive | MOR DOR agonist inactive
CC(C)CCNC(=O)c1c(N)n(Cc2ccc3c(c2)OCO3)c2nc3ccccc3nc12	MC4R ag barr 13 | MC4R barr ag 8.4 | MOR DOR agonist inactive
O=P(Nc1ccccc1)(Oc1ccccc1)Oc1ccccc1	none
CCN(CC)c1ccc(N=Cc2c(O)n(Cc3ccco3)c(=O)[nH]c2=O)cc1	MC4R ag barr 11 | MC4R barr ag inactive | MOR DOR agonist inactive
Clc1cc(Cl)cc(CN2Cc3ccccc3-n3nncc3C2)c1	none (no result: MPTP block, ATG4B inh, MC4R ag barr, MC4R antag cAMP)
FC(F)(F)c1cccc(C2NCc3ccccc3-n3cccc32)c1 (stereo not drawn)	none
COc1ccccc1OP(=O)(Nc1ccc(Br)cc1)Oc1ccccc1OC	MC4R ag barr 18 | MC4R barr ag inactive | MOR DOR agonist inactive

Screens deposited in PubChem by several laboratories.
